Assay: Toxicity liver stage against HepG2, at 10uM
Assay type: cell-based
Set-up: test concentration 10 uM, cell line HepG2-A16-CD81EGFP
Conditions: human, HepG2-A16-CD81EGFP cells; read-out: INHIBITION
Procedure, shortened: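 Uninfected HepG2-A16-CD81EGFP cells, 3 × 10^3 per well, 1536-well, plated on prespotted compound at 10 μM final, parasite-free screening media added to match infected plates; puromycin 10 μM positive, DMSO 0.5% negative; run in parallel with 48 h PbLuc assay at 37 °C, 5% CO2; viability by CellTiter-Glo luminescence, normalized to controls.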

SMILES | cytotoxicity at 10 µM
c1ccc(-c2noc(C3CCN(CCn4cccn4)CC3)n2)cc1 | 2.86%
O=C(C1CC(=O)N(c2ccccc2Br)C1)N1CCC2(CC1)OCCO2 (stereo unspecified) | 11.3%
O=C(NCC1CC1)Nc1cccc(N2CCN(CC3CC3)CC2)c1 | -13.3%
Cc1c(C(=O)NCC2CCN(C)C2)n(C)c2c(C)cccc12 (stereo unspecified) | 10.1%
O=C1CCCCCN1CCC(=O)N1CCCC(c2ccn[nH]2)C1 (stereo unspecified) | 9.01%
Cc1n[nH]c(C)c1CCN(C)C(=O)c1ccc(CN2CCCCC2)cc1 | -9.9%
CN(C)CC1(O)CCCN(Cc2cnc(-c3ccco3)nc2)CC1 (stereo unspecified) | -8.58%
Cc1cccc(NC(=O)N2CCOCC(CN(C)C)C2)c1C (stereo unspecified) | 14.7%
Cc1ccc(F)cc1-n1c(COC(C)C)n[nH]c1=O | 4.72%
CSc1ccc(C(=O)C2CCCN(C(=O)CCn3cnnn3)C2)cc1 (stereo unspecified) | 6.03%
OC1CCN(CCNc2ncc3c(n2)CCN3c2ccccc2)CC1 | 5.84%
COc1ccc(CCCC(=O)N2C[C@H](C3CC3)[C@@H](N(C)C)C2)cc1 | 0.624%
C=C(C)COc1ccc(C(=O)NCC2CC(CC)=NO2)cc1 (stereo unspecified) | -48.2%
COc1ccccc1OC1CCN(Cc2cccnc2)CC1 | -1.7%
Cc1cc(C)c2c(C(=O)N(C)C)cc(-c3cnc(N)nc3)nc2c1 | -8.87%
CN1CCC(N(C)C[C@H]2CC[C@@H](Cc3ccc4occc4c3)O2)CC1 | -9.27%
COc1cc(NC2CCS(=O)(=O)CC2)ncn1 | -3.71%
COc1ncc(CN(C)C(C)c2cccnc2)cn1 (stereo unspecified) | 13%
C[C@@H]1CN(Cc2nc(C(N)=O)no2)CC[C@@]1(O)C1CC1 | -50.3%

SMILES | cytotoxicity at 10 µM
CN(Cc1csc(-c2cccs2)n1)Cc1ncccc1C(=O)O | -11.5%
CCc1cnc(C)nc1NCC(O)CN1CCCCCC1 (stereo unspecified) | 3.26%
Cn1ccnc1SCCNC1CCN(c2ncccn2)CC1 | -7.63%
CCc1cc(NCCc2cc(F)cc(F)c2)n2nccc2n1 | 19.5%
CN(C(=O)c1ccc(C2CCCO2)s1)C1CCS(=O)(=O)CC1 (stereo unspecified) | 1.72%
C[C@@H]1CN(Cc2nnc(-c3cccnc3)o2)CC[C@]1(C)O | 10.1%
CN(Cc1noc(C2CC2)n1)C1CCCN(c2cccnn2)C1 (stereo unspecified) | -2.66%
CCn1cc(CN2CCCN(C(=O)CCSC)CC2)cn1 | -1.11%
Cc1cc(C2CCCN2Cc2ccc(S(=O)(=O)N(C)C)o2)on1 (stereo unspecified) | -4.11%
Cc1nn(C)c(N(C)C)c1CNCCCN(C(C)C)S(C)(=O)=O | 1.07%
CN(C)c1cc2c(nn1)CCN(C(=O)Cc1ccc3c(c1)CCC3)C2 | -5.98%
Cn1cnc2c1CCN(Cc1csc(-c3ccco3)n1)C2 | -17.4%
Cc1ccc(O)c(C(=O)N2CCCC(NC(=O)C(C)C)C2)c1 (stereo unspecified) | -0.988%
Cc1cnn(CC2CCCN2C(=O)c2ccccc2-n2cccn2)c1 (stereo unspecified) | -4.16%
Cc1noc(C(C)C)c1C(=O)NCc1cccc(N(C)C)c1 | -1.91%
CN(C)c1cc(CNC(=O)Nc2ccc(S(C)(=O)=O)nc2)ccn1 | 0.71%
CC(C)(C)n1cc(C(=O)N2CCCN(Cc3cccs3)CC2)cn1 | -5.95%
CNc1nc(CNC(=O)Nc2ccccc2SC)cs1 | -7.95%
O=C(CCCc1ncc(-c2ccccc2)o1)N1CCN(CCO)CC1 | -4.69%

SMILES | cytotoxicity at 10 µM
OC(COc1ccccc1)CN1CCc2c(ncn2C2CC2)C1 (stereo unspecified) | 2.48%
Cc1cc(C)n(CC2CCCCN2C(=O)c2ccc3nncn3c2)n1 (stereo unspecified) | 0.168%
CC(=O)N1CCN(C(=O)C(C)n2cncn2)CC1 (stereo unspecified) | 1.64%
CCc1n[nH]c(C2CN(C(=O)c3ccsc3)CCO2)n1 (stereo unspecified) | 2.24%
CCn1nc(C)cc1C(=O)Nc1cc(F)ccc1OCC1CCCO1 (stereo unspecified) | 2.89%
Cc1ccnn1CCC(=O)N1CCCC1c1cc2cccnc2[nH]1 (stereo unspecified) | 9.17%
O=C(CCN1CCCC1)Nc1c2c(cc3c1CCC3)CCC2 | 6.3%
Cc1occc1C(=O)N1Cc2nccn2CC(CN2CCOCC2)C1 (stereo unspecified) | -117%
O=C(NCc1ccco1)[C@@H]1CC[C@@H]2[C@@H](CCN2Cc2ccc(F)cc2)O1 | -0.748%
CCN1CCc2cc(-c3cncn3CC(=O)NC(C)(C)C)ccc21 | -18.9%
O=C(C1CCC1)N1C[C@@H]2CCN(c3cccnc3)C[C@@H]2C1 | -2.13%
CNC(=O)[C@@H](c1ccccc1OC)N1CCC[C@H]1C(=O)NCCN(C)C | -5.12%
CC(=O)N1CC(=O)N(c2cnn(C)c2)CC12CCN(Cc1cccs1)C2 (stereo unspecified) | 2.26%
CCN1CCn2c(C)cnc2C12CCN(C(=O)NC)CC2 | 0.906%
CS(=O)(=O)N[C@@H]1CN(Cc2ccco2)C[C@@H]2CCCO[C@@H]21 | 6.15%
CO[C@@H]1CCN(Cc2cnn(C)c2)[C@@H]2CN(Cc3cccnc3)C[C@@H]21 | 8.47%
O=C(Nc1ccccc1)[C@H]1C[C@H]2CN(S(=O)(=O)c3ccccc3)C[C@@H]1O2 | 5.8%
CC(C)n1c(=O)[nH]c2cn(-c3ccccc3)c(=O)n21 | -7.01%
